# Compound activity from PubChem BioAssay.
# Hits are enriched below; roughly 3% of the tested compounds scored in any of these assays.
# NPY-Y2 PAM-ag = potentiates or activates human NPY-Y2 receptor; P49146; cells expressing NPY-Y2, potentiator/agonist read-out; activation, % at 3.6 µM; 220,000 compounds, 0.45% hits; in the data active = activation above about 27%;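 note: cells stimulated with NPY near EC25 plus isoproterenol at EC100; 0% = vehicle plus submaximal agonist and 100% = vehicle plus saturating agonist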
# Target sequence (P49146 whole entry, looked up): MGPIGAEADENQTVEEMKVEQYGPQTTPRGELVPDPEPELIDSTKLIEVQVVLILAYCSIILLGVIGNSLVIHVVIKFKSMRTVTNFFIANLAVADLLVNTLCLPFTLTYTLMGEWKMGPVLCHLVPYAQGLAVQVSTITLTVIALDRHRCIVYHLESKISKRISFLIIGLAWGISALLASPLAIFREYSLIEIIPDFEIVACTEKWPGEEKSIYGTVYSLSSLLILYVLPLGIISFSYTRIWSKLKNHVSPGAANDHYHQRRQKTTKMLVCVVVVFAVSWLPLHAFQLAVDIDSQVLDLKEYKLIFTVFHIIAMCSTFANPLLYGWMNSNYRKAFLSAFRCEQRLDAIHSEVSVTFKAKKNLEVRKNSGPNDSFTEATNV
# Wee1 degr inh = human Wee1 degradation inhibition, primary screen. reporter increase, % at 5 µM. HeLa Luc-Wee1K328M stability, luciferase luminescence; 100% = proteasome inhibitor MG132 effect. P30291. 220,000 compounds, 1.2% hits. AID 1321;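 active = activation above the mean of all tested compounds plus 3 SD, set per screening run, cut at about 8.8% in these data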;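 note: cells exposed to compound for 20 h before luminescence read; 0% = DMSO alone and 100% = MG132 at 30 µM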
# NPY1 pot ag = potentiators or agonists of human neuropeptide Y receptor Y1 | P25929 | NPY-Y1 expressing cells, potentiator/agonist activation | activation, % at 3.6 µM | 220,000 compounds, 0.37% hits; in the data active = activation above about 33%, passing the limit was not always enough;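 note: cells stimulated with NPY at EC10 then isoproterenol at EC100; 0% = low agonist plus stimulus and 100% = saturating agonist plus stimulus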
# Target sequence (P25929 whole entry, looked up): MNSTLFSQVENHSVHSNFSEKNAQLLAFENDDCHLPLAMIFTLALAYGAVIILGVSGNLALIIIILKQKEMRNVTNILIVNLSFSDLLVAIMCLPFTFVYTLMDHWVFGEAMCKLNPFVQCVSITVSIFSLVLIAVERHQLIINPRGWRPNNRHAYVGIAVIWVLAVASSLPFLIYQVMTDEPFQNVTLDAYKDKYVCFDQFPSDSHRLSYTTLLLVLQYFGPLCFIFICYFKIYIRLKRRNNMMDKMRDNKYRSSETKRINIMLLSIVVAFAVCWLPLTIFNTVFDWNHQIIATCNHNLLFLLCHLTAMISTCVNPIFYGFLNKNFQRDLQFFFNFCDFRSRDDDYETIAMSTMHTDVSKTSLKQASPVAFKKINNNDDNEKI
# NPY-Y1 antag = blocks the human neuropeptide Y Y1 receptor; HEK293-CNG Y1 cells, membrane potential fluorescence; NPY at EC95, then isoproterenol; inhibition, % at 3.6 µM; 200,000 compounds, 1% hits; AID 1040;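 active = inhibition above the campaign mean inhibition of all tested compounds plus 3 SD, cut at about 20% in these data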;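 note: 0% = DMSO wells given NPY plus isoproterenol and 100% = isoproterenol alone without NPY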
#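 material = HEK293 cells with Y1 receptor plus CNG channel | also added = NPY 25 nM then isoproterenol 1 µM plus Ro 20-1724 25 µM | schedule = dye 3 h, compound 60 min room temperature, stimulation 45 min | measured by = membrane potential fluorescence | benchmarks = high control isoproterenol alone, low control NPY with isoproterenol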
# NPY-Y2 antag = antagonists of human neuropeptide Y receptor Y2; AID 793; NPY-Y2 expressing cells, antagonist mode; inhibition, % at 2.7 µM; 140,000 compounds, 0.99% hits;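 note: 0% = vehicle with agonist challenge and 100% = reference antagonist with challenge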
# Hsp70 act = switches on Hsp70 transcription | 200,000 compounds, 0.04% hits | HeLa Hsp70 promoter luciferase reporter, luminescence; scaled: vehicle 0, proteasome-inhibitor control 100% | AID 1203 | activation, % at 10 µM;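 active = activation above the mean across all tested compounds plus 3 SD, cutoff set per campaign, cut at about 5.5% in these data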;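 note: 100% = MG132 at 30 µM as the positive control and 0% = DMSO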
# NPY-Y1 ant conf = confirmation of human neuropeptide Y receptor Y1 antagonists | AID 1254 | 1,200 compounds, 21% hits | inhibition, % at 3.6 µM | shares compounds with NPY-Y1 antag | HEK293-CNG NPY-Y1, membrane potential fluorescence, cAMP; NPY challenge against isoproterenol-raised cAMP; in the data active = inhibition above about 20%;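 note: 0% = vehicle with agonist plus stimulus and 100% = stimulus alone without agonist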
# NPY2 antag ctr = antagonizes human NPY-Y2, counter-screen to NPY-Y1 antagonists | 1,200 compounds, 28% hits | inhibition, % at 3.6 µM | HEK293 NPY-Y2 CNG membrane potential fluorescence, antagonism; cells given NPY, then isoproterenol | shares compounds with NPY-Y1 antag;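 note: 0% = DMSO with agonist challenge and 100% = reference antagonist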
# Hsp70 act dose = activates Hsp70 transcription in dose response; HeLa hsp70.1pr-luc reporter, luciferase luminescence; AID 1252; calls only at 99 µM; 70 compounds, 10% hits; shares compounds with Hsp70 act;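 active = over 50% activation at some tested dose; inactive = under 50% activation at every tested dose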
# NPY-Y1 pot conf = confirmation of human NPY-Y1 receptor potentiators or agonists; shares compounds with NPY1 pot ag; cell-based NPY-Y1 potentiator/agonist assay; activation, % at 3.6 µM; 280 compounds, 20% hits; AID 1546; in the data active = activation above about 45%;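 note: cells challenged with NPY at its EC10 plus isoproterenol stimulus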
# NPY-Y2 counter = potentiates or activates NPY-Y2, counter-screen for NPY-Y1 hits | shares compounds with NPY1 pot ag | HEK293-CNG cells, membrane-potential fluorescence (FLIPR), 1536-well | activation, % at 3.6 µM | 280 compounds, 20% hits | AID 1649; in the data active = activation above about 33%
# NPY-Y1 agonist = counter-screen for NPY-Y1 potentiators: agonists of human NPY-Y1; 280 compounds, 50% hits; AID 1697; HEK293 Y1-CNGC, membrane potential fluorescence, agonist mode; activation, % at 3.6 µM; shares compounds with NPY1 pot ag;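 active = percent activation above the mean of DMSO-only control wells plus 3 SD of those wells, cut at about 18% in these data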;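 note: cells challenged with isoproterenol plus Ro 20-1724 with no NPY in test wells; Y1 agonism lowers isoproterenol-driven cAMP and reduces probe fluorescence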
# NPY-Y2 ag = counter-screen for NPY-Y1 potentiators or agonists: agonists of NPY-Y2. shares compounds with NPY1 pot ag. HEK293 Y2-CNGC, membrane potential fluorescence, agonist mode. activation, % at 3.6 µM. 280 compounds, 67% hits. AID 1698;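 active = activation above the solvent-only control wells' mean plus 3 SD, cut at about 11% in these data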;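 note: 0% = DMSO with isoproterenol and 100% = 40 nM NPY maximal response; agonism lowers cAMP so well fluorescence drops in active wells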
# CNGC counter = counter-screen for NPY-Y1 potentiators or agonists: CNG channel inhibitors | inhibition, % at 3.6 µM | shares compounds with NPY1 pot ag | HEK293-CNG parental, isoproterenol cAMP, membrane potential fluorescence | 280 compounds, 42% hits;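 active = inhibition above the mean of stimulated solvent-only control wells plus 3 SD, cut at about 22% in these data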;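 note: 0% = isoproterenol-stimulated DMSO wells and 100% = unstimulated DMSO wells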
# * = called active by the depositor; i = inactive; . = not tested or not shown. Cut-off read from the data, not from the text of the source, unless noted: active = inhibition above about 17%; inactive = the rest.
SMILES,NPY-Y2 PAM-ag,Wee1 degr inh,NPY1 pot ag,NPY-Y1 antag,NPY-Y2 antag,Hsp70 act,NPY-Y1 ant conf,NPY2 antag ctr,others
Cc1ccccc1Nc1scc(-c2ccc(Cl)cc2)[n+]1-c1ccccc1C,-4,2,-6,36*,.,0,9,11,
CC(C)(C)c1cc(NCCCn2ccnc2)n2ncc(-c3ccc(Cl)cc3)c2n1,19,1,33,-4,-4,0,.,.,
Cc1cccc(C(=O)N/N=C/C(C)Cc2ccc3c(c2)OCO3)c1 (stereo not given),-13,-3,-25,10,9,0,.,.,
O=C(Nc1ccccc1)C1CC=CCC1C(=O)OCC1CCCO1 (stereo not given),10,-2,55*,-2,0,0,.,.,NPY-Y1 pot conf=-3;NPY-Y2 counter=-6;NPY-Y1 agonist=-1;NPY-Y2 ag=-1;CNGC counter=-1
Cc1cc(Cl)n2c(nc3ccccc32)c1C#N,-24,0,-15,5,.,9.7*,.,.,Hsp70 act dose=i
CCCCCCn1ccc(=N)cc1,-2,4,-1,2,1,0,.,.,
COc1cccc(CN2CCNC(=O)C2CC(=O)NCCn2ccc3ccccc32)c1OC (stereo not given),-1,1,-8,12,.,0,.,.,
N#Cc1ncn(-c2ccc(Oc3ccccc3)cc2)c1N,-1,2,-7,5,.,0,.,.,
Cc1c(NC(=O)C(C)Sc2nc3ccccc3c(=O)n2CCO)c(=O)n(-c2ccccc2)n1C (stereo not given),10,-1,0,-6,5,0,.,.,
O=C(NNc1cccc(Cl)n1)c1ccccc1CC[N+](=O)[O-],8,4,20,23*,.,0,2,-1,
CC1CCC(C(C)C)C(OCC(O)CN2CCCC(C)C2)C1 (stereo not given),12,6,47*,28*,.,0,27*,21*,NPY-Y1 pot conf=5;NPY-Y2 counter=5;NPY-Y1 agonist=8;NPY-Y2 ag=14*;CNGC counter=-13
O=C(CCc1nnc(CCCCc2ccccc2)o1)NCCN1CCCCC1=O,-4,-3,4,2,.,0,.,.,
O=C1N(Cc2cccc(Cl)c2)C[C@@H]2C[C@@H](c3ccsc3)N3CCC[C@@]123,4,-3,4,29*,.,0,4,5,
O=C(Nc1ccc(N2CCN(C(=O)c3ccccc3)CC2)cc1)c1ccc([N+](=O)[O-])o1,-4,9,10,-1,.,32*,.,.,Hsp70 act dose=i
O=c1[nH]c(Cc2cccs2)nc2scc(-c3ccc(Cl)cc3)c12,26,2,66*,.,.,.,.,.,NPY-Y1 pot conf=30;NPY-Y2 counter=23;NPY-Y1 agonist=36*;NPY-Y2 ag=33*;CNGC counter=44*
O=C1N=c2ccccc2=C1c1sc(=S)n(Cc2ccccc2Cl)c1O,-6,1,72*,.,.,.,.,.,NPY-Y1 pot conf=37;NPY-Y2 counter=38*;NPY-Y1 agonist=25*;NPY-Y2 ag=30*;CNGC counter=30*
COc1ccc(/C=C/C(=O)NCCCc2ccccc2)cc1,1,-1,-25,15,11,0,.,.,
Cc1cc(C(=O)CN2C(=O)NC3(CCC(C)CC3)C2=O)c(C)n1C (stereo not given),-1,-2,13,-1,.,0,.,.,
COc1ccc(NC(=O)CCSc2ccc(C)cc2)cc1S(=O)(=O)Nc1ccccc1Cl,-23,3,4,25*,1,0,-2,0,
COc1cccc(NC(=O)c2ccc(NCCCN3CC(C)CC(C)C3)c([N+](=O)[O-])c2)c1 (stereo not given),16,-1,38*,-1,.,0,.,.,NPY-Y1 pot conf=43;NPY-Y2 counter=26;NPY-Y1 agonist=16;NPY-Y2 ag=14*;CNGC counter=31*
CC(CC1CC(C)(C)OC1=O)C(=O)Nc1ccc([N+](=O)[O-])cc1 (stereo not given),-5,1,14,4,1,5.6*,.,.,Hsp70 act dose=i
COC(=O)C1CCCN1S(=O)(=O)c1ccc2ccccc2c1 (stereo not given),3,-2,7,41*,9,0,57*,27*,
COc1ccc(-c2nnc(N3CCCCC3)c3ccccc23)cc1,-11,1,-9,1,6,0,.,.,
O=S1(=O)N=C(Nc2ccc(O)cc2)c2ccccc21,-7,-1,-9,3,.,0,.,.,
Cc1cc(C)nc(N2CCC(C(=O)NNC(=O)Cc3ccccc3)CC2)n1,-12,0,-5,.,.,.,.,.,
SMILES,NPY-Y2 PAM-ag,Wee1 degr inh,NPY1 pot ag,NPY-Y1 antag,NPY-Y2 antag,Hsp70 act,NPY-Y1 ant conf,NPY2 antag ctr,others
CC(C)n1c(C(=O)OCC(=O)NCc2ccc3c(c2)OCO3)cc2occc21,-6,-1,-23,5,14,0,.,.,
COCC(=O)Nc1cccc(Br)c1,0,-1,6,-2,2,6.3*,.,.,Hsp70 act dose=i
CC(=O)OC1COC(OC2C(O)C(C)OC(OC3C(OC4CCC5(C)C(CCC6(C)C5CC=C5C7CC(C)(C)CCC7(C(=O)O)CCC56C)C4(C)CO)OCC(O)C3O)C2O)C(O)C1OC(C)=O (stereo not given),7,0,60*,23*,.,-1,22*,12,NPY-Y1 pot conf=83*;NPY-Y2 counter=68*;NPY-Y1 agonist=58*;NPY-Y2 ag=62*;CNGC counter=47*
CCOC(=O)C1(Cc2cccc(OC)c2)CCN(Cc2cccn2-c2ccccn2)CC1,-30,-2,-30,29*,.,0,17,16,
CCCCOc1ccc(C2(C(=O)O)CCCC2)cc1,-23,1,-27,11,6,0,.,.,
Brc1ccc(-c2csc(-c3c[nH]c4ccccc34)n2)cc1,11,2,5,-5,-3,0,.,.,
O=C(C(=C1NCCN1)n1cncn1)c1ccccc1,-1,4,9,3,4,1,.,.,
O=S(=O)(Nc1ncccn1)c1ccc(NC(=S)NCCc2ccccc2)cc1,11,4,18,-2,.,0,.,.,
